The results in this text go back to ChEMBL document CHEMBL4665634, “Inhibiting Aβ toxicity in Alzheimer's disease by a pyridine amine derivative” (Eur J Med Chem, 2019).

Active and inactive are the calls of the source. The rule behind the calls is not given here.

Series [1] deals with Caenorhabditis elegans. Description: Antioxidant activity in Caenorhabditis elegans CL4176 assessed as effect on juglone-induced ROS level by measuring relative fluorescence intensity at 50 uM and 15 to 25 degreeC after 48 hrs by H2DCF-DA probe based fluorescence assay ( Rvb = 74.23 %). It is filed as functional.
Series [2] concerns Caenorhabditis elegans. Description: Reduction in 12 kDa amyloid beta species expression in Caenorhabditis elegans CL4176 at 50 uM after 48 hrs by Western blot analysis. It counts as functional. The method, boiled down: (§1)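 CL4176 raised on plates with compound (50 µM) at 15 °C to L3, then kept at 25 °C for 2 days. Worms sonicated in 0.1 M phosphate buffer, 16 µg protein run on 12% SDS-PAGE and blotted to PVDF. Probed with 6E10 (1:1000) and HRP anti-mouse secondary, with β-actin as the loading control.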
Background: In western blotting, separated proteins are transferred to a membrane and probed.

For series [3], the system named is Caenorhabditis elegans. Description: Inhibition of AChE in Caenorhabditis elegans CL4176 assessed as enzyme activity at 50 uM after 48 hrs by DTNB reagent based colorimetric analysis (reference value: 272.49 +/- 14.6 units/L). The settings on record: […]. An outline of the steps:
(§2)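 Transgenic CL4176 worms kept on NGM plates with compound (0, 25, 50, 100 µM) at 25 °C for 48 h. Lysates made by sonication in 0.1 M phosphate buffer pH 7.4 and centrifuged at 13000 rpm for 5 min. AChE activity in the supernatant was measured with a kit, read as absorbance at 412 nm, given in Units/L normalized to protein concentration, mean ± S.D.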

A short description of series [4]: Disaggregation of Cu2+ induced fibrils of amyloid beta (1 to 40) assessed as appearance of small soluble fragments at 0.1 to 100 uM incubated for 24 hrs uranyl acetate staining-based by TEM analysis. The conditions noted are these: dose microM 0.1-100, time 24.0 hrs.
The target of series [5] is T1, Amyloid-beta precursor protein (Homo sapiens, UniProt P05067). Description: Inhibition of amyloid beta (1 to 42)-induced paralysis in transgenic Caenorhabditis elegans CL4176 expressing human amyloid beta (1 to 42) assessed as paralyzed worms at 200 uM treated for 49 hrs at 25 degreeC by microscopic analysis (reference value: 87 %). More on the design: scale not given: the % may be the effect or the level left.

Series [6] has as its system Caenorhabditis elegans. Briefly: Upregulation of hsp-60 mRNA expression in Caenorhabditis elegans CL4176 at 50 uM by qRT-PCR analysis relative to control. It is filed as functional. An outline of the steps: (§3)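 CL4176 worms treated with compound at 25 °C for 48 h (50, 100 µM for amy-1). RNA extracted with Trizol, cDNA made, EvaGreen qRT-PCR run for 40 cycles (95 °C 5 s, 60 °C 5 s). Normalized to ama-1 by the 2^−ΔΔCt method. Three independent preparations, samples in triplicate.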
On the technique in general: Quantitative PCR measures a nucleic acid by following its amplification.

Series [7] has as its system Caenorhabditis elegans. Description: Reduction in Amyloid-beta deposits in transgenic Caenorhabditis elegans CL4176 using anti-Abeta 6E10/rhodamine-phalloidin at 50 to 100 uM after 48 hrs by immunostaining. It counts as functional. The settings on record: dose microM 50-100, time 48.0 hrs. The method, boiled down:
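CL4176 L3 worms kept on compound plates (50, 100 µM) at 25 °C for 2 days. Fixed in 4% paraformaldehyde and permeabilized with 1% Triton X-100. Stained with 6E10 plus Alexa Fluor 488 secondary and rhodamine-phalloidin (1:4000). Confocal imaging at ex 488/em 500–530 nm and ex 543/em 565–605 nm.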

Series [8] relates to Caenorhabditis elegans. Briefly: Inhibition of AChE in Caenorhabditis elegans CL4176 assessed as enzyme activity at 100 uM after 48 hrs by DTNB reagent based colorimetric analysis (reference value: 272.49 +/- 14.6 units/L). The conditions noted are these: […]. The method, boiled down:
as §2

In series [9] the test system is Caenorhabditis elegans. Description: Protection against oligomycin-induced mitochondrial stress in Caenorhabditis elegans CL4176 assessed as effect oxygen consumption rate at 100 uM after 48 hrs by seahorse XFe24 analyser based assay.
The test system of series [10] is Caenorhabditis elegans. Description: Antioxidant activity in Caenorhabditis elegans CL4176 assessed as effect on juglone-induced ROS level by measuring relative fluorescence intensity at 100 uM and 15 to 25 degreeC after 48 hrs by H2DCF-DA probe based fluorescence assay ( Rvb = 74.23 %). It counts as functional.
The target of series [11] is T1, Amyloid-beta precursor protein. Description: Inhibition of amyloid beta (1 to 42)-induced paralysis in transgenic Caenorhabditis elegans CL4176 expressing human amyloid beta (1 to 42) assessed as paralyzed worms at 50 uM treated for 49 hrs at 25 degreeC by microscopic analysis (reference value: 87 %). On the set-up: scale not given: the % may be the effect or the level left.

In a further series the test system is Mus musculus. Description: Cognitive enhancing effect in APP/PS1 double mutant-transgenic C57BL/6 mouse model assessed as effect on escape latency time at 1 mg/kg, iv measured on day 5 by Morris water maze test (reference value: 50.08 +/- 17.95 sec). The conditions noted are these: time 5 day. It counts as functional.
In the next series the test system is PC-12. Briefly: Cytotoxicity against rat PC-12 cells assessed as reduction in cell viability at 100 uM measured after 48 hrs by MTT assay relative to control. It counts as cell-based. The settings on record: pc-12, 48 h. The method, boiled down: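 PC12 cells differentiated with NGF, then cultured overnight in RPMI-1640 with 10% FBS at 37 °C, 5% CO2. MTT assay with formazan absorbance at 570 nm. Viability = (OD test − blank)/(OD control − blank) × 100%, mean of three replicates.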
On the technique in general: Formazan colour is commonly taken as a measure of viable cells.

Series [12] deals with T1, Amyloid-beta precursor protein. Description: Inhibition of amyloid beta (1 to 42)-induced paralysis in transgenic Caenorhabditis elegans GMC101 L3 expressing human amyloid beta (1 to 42) assessed as reduction in fluorescence intensity at 100 uM incubated for 2 days by fluorescence based confocal microscopic analysis relative to control. The conditions noted are these: time 2.0 day. The method, boiled down: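 GMC101 L3 worms kept on compound plates (50, 100 µM) at 25 °C for 2 days, mounted on 2% agarose pads. GFP imaged by confocal microscopy at ex 488/em 500–530 nm and intensity quantified. Two experiments, 15 worms per group.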

Series [13] shares this target. Briefly: Inhibition of amyloid beta (1 to 42)-induced paralysis in transgenic Caenorhabditis elegans CL4176 L3 expressing human amyloid beta (1 to 42) assessed as roller movement of worms by microscopic analysis.
The subject of series [14] is Caenorhabditis elegans. Briefly: Reduction in 16 kDa amyloid beta species expression in Caenorhabditis elegans CL4176 at 50 uM after 48 hrs by Western blot analysis. It is filed as functional. The method, boiled down: as §1
The target in series [15] is T1, Amyloid-beta precursor protein. Description: Inhibition of amyloid beta (1 to 42)-induced paralysis in transgenic Caenorhabditis elegans GMC101 expressing human amyloid beta (1 to 42) assessed as paralyzed worms at 50 uM measured after 92 hrs by microscopic analysis relative to control. On the set-up: scale not given: the % may be the effect or the level left.
Series [16] shares this target. Briefly: Inhibition of self-induced aggregation amyloid beta (1 to 42) (unknown origin) assessed as reduction in fibril formation incubated for 24 hrs by Thioflavin T based fluorometric assay. An outline of the steps:
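Aβ42 (20 µM) mixed with compound (0.1–100 µM), with or without Zn2+ (20 µM), in Tris-HCl pH 7.4, incubated at 37 °C for 24 h. ThT (5 µM) added, fluorescence read at ex 450/em 485 nm.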

Series [17] has as its system Caenorhabditis elegans. Briefly: Reduction in amy-1 mRNA expression in Caenorhabditis elegans CL4176 at 50 to 100 uM after 48 hrs by qRT-PCR analysis. It counts as functional. The conditions noted are these: dose microM 50-100, time 48.0 hrs. An outline of the steps:
as §3

T1 sequence (P05067 whole entry): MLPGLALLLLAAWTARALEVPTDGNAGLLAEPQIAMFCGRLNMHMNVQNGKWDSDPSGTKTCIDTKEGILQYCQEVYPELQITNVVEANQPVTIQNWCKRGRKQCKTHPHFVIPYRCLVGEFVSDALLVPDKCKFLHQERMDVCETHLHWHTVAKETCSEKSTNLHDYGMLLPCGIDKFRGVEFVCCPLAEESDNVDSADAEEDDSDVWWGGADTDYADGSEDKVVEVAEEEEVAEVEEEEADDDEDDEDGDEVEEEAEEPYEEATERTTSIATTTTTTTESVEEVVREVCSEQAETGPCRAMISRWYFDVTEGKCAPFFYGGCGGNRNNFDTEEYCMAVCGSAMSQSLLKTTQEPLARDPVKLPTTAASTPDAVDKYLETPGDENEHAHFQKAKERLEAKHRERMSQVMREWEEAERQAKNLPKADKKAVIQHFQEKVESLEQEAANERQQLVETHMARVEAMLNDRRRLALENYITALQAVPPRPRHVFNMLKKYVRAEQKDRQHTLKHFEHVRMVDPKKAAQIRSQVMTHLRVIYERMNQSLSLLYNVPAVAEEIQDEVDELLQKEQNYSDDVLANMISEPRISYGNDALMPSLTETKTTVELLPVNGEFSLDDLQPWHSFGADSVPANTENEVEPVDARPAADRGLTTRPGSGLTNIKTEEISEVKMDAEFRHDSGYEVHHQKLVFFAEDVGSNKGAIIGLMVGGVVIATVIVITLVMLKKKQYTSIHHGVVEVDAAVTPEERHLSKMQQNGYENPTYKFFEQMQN

On to `Oc1cc(CN(Cc2ccccn2)Cc2ccccn2)cc(C[P+](c2ccccc2)(c2ccccc2)c2ccccc2)c1.[Br-]`, for which the Activity with Caenorhabditis elegans [1] is 48.97%; in the series with Caenorhabditis elegans [3] it was 166 U/L; in [5] it was 35%; in the series with Caenorhabditis elegans [8] it was 135 U/L; in the series with Caenorhabditis elegans [10], 28.14%; in series [11], 74%. In addition, the figures for the Activity (in the series on PC-12; in [15]) were 80.5% and 74%, respectively. Further, the result (with Caenorhabditis elegans [2]; in series [4]; in the series with Caenorhabditis elegans [7]; in the series with Caenorhabditis elegans [9]; in series [13]; in the series on Caenorhabditis elegans [14]) was Active. In addition, the result in the series on Caenorhabditis elegans [17] was Active. In the series with Caenorhabditis elegans [6], this molecule gave a fold change (FC) of 1.59. Besides, the Time with Mus musculus is on record as 34.25 s. The values for the inhibition in series [12] and in series [16] were 20% and “Dose-dependent effect”, respectively. Also, the half-inhibitory concentration (IC50) in series [16] is 12.5 µM.

A word on the inhibition: it is the percentage by which the read-out fell short of the control. By IC50 is commonly meant the midpoint of a concentration-inhibition curve.
